Assay results as given in ChEMBL document CHEMBL3414528, “Novel naftopidil-related derivatives and their biological effects as alpha1-adrenoceptors antagonists and antiproliferative agents” (Eur J Med Chem, 2015).
Active and inactive are the calls of the source. No cut-off for these calls is given here.

Experiments:
[1] = Cell cycle arrest in human PC3 cells assessed as accumulation at G2/M phase at 10 uM after 24 hrs by propidium iodide staining-based flow cytometry (reference value: 33.04%); format: functional; details: PC-3
Outline: (§1)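 PC-3 cells given compound at 5, 10, 15, 20 or 30 μM, or 0.1% DMSO vehicle, for 24 h; stained with propidium iodide and analysed by flow cytometry for G0/G1, S and G2/M fractions.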

PC-3 [2] = assay: Induction of apoptosis in human PC3 cells assessed as early apoptotic cells at 5 uM after 24 hrs by annexin V/propidium iodide staining-based flow cytometry (reference value: 5.7%); format: functional
Outline: (§2)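 Phosphatidylserine exposure in PC-3 cells after 24 h at 0, 5, 10, 20 or 30 μM, by Alexa Fluor 488 annexin V/PI double staining and flow cytometry; early apoptotic = AV+/PI−, late apoptotic or dead = AV+/PI+.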

[3] = Cell cycle arrest in human PC3 cells assessed as accumulation at G0/G1 phase at 5 uM after 24 hrs by propidium iodide staining-based flow cytometry (reference value: 39.20%); format: functional; details: PC-3; outline: as §1
[4] = Cell cycle arrest in human PC3 cells assessed as accumulation at S phase at 10 uM after 24 hrs by propidium iodide staining-based flow cytometry (reference value: 27.26%); format: functional; details: PC-3; outline: as §1
PC-3 [5] = assay: Induction of apoptosis in human PC3 cells assessed as total apoptotic cells at 5 uM after 24 hrs by annexin V/propidium iodide staining-based flow cytometry; format: functional; outline: as §2
[6] = Cell cycle arrest in human PC3 cells assessed as accumulation at G0/G1 phase at 15 uM after 24 hrs by propidium iodide staining-based flow cytometry (reference value: 39.20%); format: functional; details: PC-3; outline: as §1
[7] = Cell cycle arrest in human PC3 cells assessed as accumulation at S phase at 30 uM after 24 hrs by propidium iodide staining-based flow cytometry (reference value: 27.26%); format: functional; details: PC-3; outline: as §1
[8] = Cell cycle arrest in human PC3 cells assessed as accumulation at G2/M phase at 5 uM after 24 hrs by propidium iodide staining-based flow cytometry (reference value: 33.04%); format: functional; details: PC-3; outline: as §1
LNCaP = assay: Cytotoxicity against human LNCAP cells after 48 hrs by WST-8 assay; format: functional, cell-based
PC-3 [9] = assay: Induction of apoptosis in human PC3 cells assessed as early apoptotic cells at 30 uM after 24 hrs by annexin V/propidium iodide staining-based flow cytometry (reference value: 5.7%); format: functional; outline: as §2
Rattus norvegicus [10] = species: Rattus norvegicus; assay: Selectivity ratio for Sprague-Dawley rat thoracic aorta adrenergic alpha-1D receptor to Sprague-Dawley rat spleen adrenergic alpha-1B receptor; format: tissue-based
[11] = Cell cycle arrest in human PC3 cells assessed as accumulation at G2/M phase at 20 uM after 24 hrs by propidium iodide staining-based flow cytometry (reference value: 33.04%); format: functional; details: PC-3; outline: as §1
DU-145 = assay: Cytotoxicity against human DU145 cells after 48 hrs by WST-8 assay; format: functional, cell-based; details: DU-145, 48 h
[12] = Cell cycle arrest in human PC3 cells assessed as accumulation at G2/M phase at 30 uM after 24 hrs by propidium iodide staining-based flow cytometry (reference value: 33.04%); format: functional; details: PC-3; outline: as §1
[13] = Cell cycle arrest in human PC3 cells assessed as accumulation at G0/G1 phase at 20 uM after 24 hrs by propidium iodide staining-based flow cytometry (reference value: 39.20%); format: functional; details: PC-3; outline: as §1
[14] = Induction of apoptosis in human PC3 cells assessed as upregulation of Bax expression after 24 hrs by Western blotting analysis; format: functional, cell-based; details: PC-3
Outline: (§3)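 PC-3 cells exposed for 24 h to 0, 1, 5, 10, 20 or 30 μM; Bax, Bcl-2 and activated caspase-3 measured by Western blot, reported as Bax/Bcl-2 value.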

[15] = target: T1, Alpha-1A adrenergic receptor (Rattus norvegicus, UniProt P43140); assay: Antagonist activity at Sprague-Dawley rat prostatic vas deferens adrenergic alpha-1A receptor after 20 mins; details: read-out: pA2 (converted)
T1 sequence (P43140 whole entry): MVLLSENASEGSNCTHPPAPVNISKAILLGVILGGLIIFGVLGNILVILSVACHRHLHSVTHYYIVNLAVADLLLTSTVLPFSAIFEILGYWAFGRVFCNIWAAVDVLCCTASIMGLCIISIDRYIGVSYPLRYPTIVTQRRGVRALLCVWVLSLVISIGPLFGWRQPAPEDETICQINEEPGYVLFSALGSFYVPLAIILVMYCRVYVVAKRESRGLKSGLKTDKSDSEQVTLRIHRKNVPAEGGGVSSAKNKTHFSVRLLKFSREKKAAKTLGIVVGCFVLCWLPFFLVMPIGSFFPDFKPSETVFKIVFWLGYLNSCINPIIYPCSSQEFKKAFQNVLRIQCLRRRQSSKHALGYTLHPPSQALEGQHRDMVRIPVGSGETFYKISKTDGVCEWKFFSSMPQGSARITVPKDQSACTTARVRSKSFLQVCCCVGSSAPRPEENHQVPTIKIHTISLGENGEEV
Outline: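 Isolated rat tissues (prostatic vas deferens, spleen, thoracic aorta) contracted with cumulative norepinephrine; concentration-response curves recorded in presence of increasing antagonist concentrations, antagonism read as rightward curve shift. Mean ± SEM of five to eight separate experiments.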

PC-3 [16] = assay: Induction of apoptosis in human PC3 cells assessed as early apoptotic cells at 20 uM after 24 hrs by annexin V/propidium iodide staining-based flow cytometry (reference value: 5.7%); format: functional; outline: as §2
[17] = Cell cycle arrest in human PC3 cells assessed as accumulation at S phase at 15 uM after 24 hrs by propidium iodide staining-based flow cytometry (reference value: 27.26%); format: functional; details: PC-3; outline: as §1
PC-3 [18] = assay: Inhibition of norepinephrine-induced cell proliferation in human PC3 cells at 1.5 to 100 uM by WST-8 assay; format: functional, cell-based
Outline: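 PC-3 cells treated with compound at 100, 75, 50, 25, 12.5, 6.25, 3.0 and 1.5 μM alone or together with norepinephrine (20 or 50 μM); viability by WST-8. Mean ± SEM, two-way ANOVA with post-hoc tests.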

PC-3 [19] = assay: Induction of apoptosis in human PC3 cells assessed as late apoptotic cells at 5 uM after 24 hrs by annexin V/propidium iodide staining-based flow cytometry (reference value: 2.1%); format: functional; outline: as §2
Rattus norvegicus [20] = species: Rattus norvegicus; assay: Selectivity ratio for Sprague-Dawley rat prostatic vas deferens adrenergic alpha-1A receptor to Sprague-Dawley rat spleen adrenergic alpha-1B receptor
[21] = Cell cycle arrest in human PC3 cells assessed as accumulation at S phase at 5 uM after 24 hrs by propidium iodide staining-based flow cytometry (reference value: 27.26%); format: functional; details: PC-3; outline: as §1
[22] = Induction of apoptosis in human PC3 cells assessed as upregulation of Bcl2 expression after 24 hrs by Western blotting analysis; format: functional, cell-based; details: PC-3, in the assay text read “upregulation of Bax/Bcl2 ratio” for “upregulation of Bcl2 expression”; outline: as §3
PC-3 [23] = assay: Induction of apoptosis in human PC3 cells assessed as early apoptotic cells at 10 uM after 24 hrs by annexin V/propidium iodide staining-based flow cytometry (reference value: 5.7%); format: functional; outline: as §2
PC-3 [24] = assay: Induction of apoptosis in human PC3 cells assessed as late apoptotic cells at 30 uM after 24 hrs by annexin V/propidium iodide staining-based flow cytometry (reference value: 2.1%); format: functional; outline: as §2
[25] = Cell cycle arrest in human PC3 cells assessed as accumulation at G2/M phase at 15 uM after 24 hrs by propidium iodide staining-based flow cytometry (reference value: 33.04%); format: functional; details: PC-3; outline: as §1

For COc1ccccc1N1CCN(CCCNC(=O)c2cc3ccccc3n2Cc2ccccc2)CC1, the Activity [1] was 26.5%, the Activity (PC-3 [2]) was 20.2% and the Activity [3] was 42.8%. The Activity [4] was 15.2%, the Activity (PC-3 [5]) was 23.7% and the Activity [6] was 70.6%. For the same compound, the Activity [7] was 20.9%, the Activity [8] was 33.5% and the IC50 (LNCaP) was 25.5 µM. For the same compound, the Activity (PC-3 [9]) was 50.4%, the Ratio (Rattus norvegicus [10]) was 47.9 and the Activity [11] was 16.2%. For the same compound, the IC50 (DU-145) was 33.3 µM, the Activity [12] was 41.7% and the Activity [13] was 61.6%. For the same compound, the Activity [14] was “Dose-dependent effect”, the Kb [15] was 0.00741 µM and the Activity (PC-3 [16]) was 44.9%. The Activity [17] was 14.5%, the inhibition (PC-3 [18]) was “Active” and the Activity (PC-3 [19]) was 3.5%. For the same compound, the Ratio (Rattus norvegicus [20]) was 19.1, the Activity [21] was 23.7% and the Activity [22] was “Dose-dependent effect”. For the same compound, the Activity (PC-3 [23]) was 41.9%, the Activity (PC-3 [24]) was 32.6% and the Activity [25] was 14.9%.
